Experimental findings from ChEMBL document CHEMBL4699593, “Identification of 2,4-Disubstituted Imidazopyridines as Hemozoin Formation Inhibitors with Fast-Killing Kinetics and In Vivo Efficacy in the Plasmodium falciparum NSG Mouse Model” (J Med Chem, 2020) are described below.

Structures are written as SMILES. In brackets after ≈: the same amount, converted by molar mass.

For one data set, the system named is Plasmodium falciparum. Kind of data set: Antiplasmodial activity against multidrug-resistant asexual blood stage Plasmodium falciparum K1 strain assessed as reduction in parasite growth after 72 hrs by NBT reagent based LDH assay. The settings on record: K1, 72 h. The data set is classed as functional, organism-based. The essentials: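 Asexual blood-stage K1 (multidrug-resistant) parasites were read out by the parasite lactate dehydrogenase (pLDH) assay. […] Most individual values varied less than 2× (maximum 3×).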
One may read the IC50 as the concentration that inhibits the measured activity by half. Consider `Fc1ccc(-c2nc3c(N4CCC(N5CCNCC5)CC4)nccc3[nH]2)cc1C(F)(F)F`, for which the IC50 was 460 nM.
For `CN1CCN([C@H]2CC[C@H](Nc3nccc4[nH]c(-c5cc(F)cc(F)c5)nc34)CC2)CC1`, the IC50 worked out at 240 nM.
On the same count and under the same terms, with `CN1CCN(C[C@H]2CCCN(c3nccc4[nH]c(-c5cc(F)cc(F)c5)nc34)C2)CC1` the figure was 170 nM; with `CN1CCN([C@H]2CC[C@@H](Nc3nccc4[nH]c(-c5cc(F)cc(F)c5)nc34)CC2)CC1`, 310 nM; with `NCC1CCN(c2nccc3[nH]c(-c4cccc(OC(F)(F)F)c4)nc23)CC1`, 190 nM.
On the same count and under the same terms, with `CN(C)C1CCN(c2nccc3[nH]c(-c4cccc(OC(F)(F)F)c4)nc23)CC1` the figure was 190 nM.
Same read-out and setting: with `CN1CCN(C2CCN(c3nccc4[nH]c(-c5ccc(F)c(C(F)(F)F)c5)nc34)CC2)CC1` the figure was 80 nM; with `C[C@@H]1CN(c2nccc3[nH]c(-c4ccc(F)c(F)c4)nc23)C[C@H](C)N1`, 450 nM.
In the case of `CN1CCN(CC2CCN(c3nccc4[nH]c(-c5ccc(F)c(C(F)(F)F)c5)nc34)CC2)CC1`, the 50% inhibitory concentration (IC50) was 17 nM.
Still for that read-out and setting: with `Fc1cc(F)cc(-c2nc3c(N4CCC(CN5CCC(F)(F)CC5)CC4)nccc3[nH]2)c1` the figure was 310 nM; with `CN1CCN(CC2CCN(c3nccc4[nH]c(-c5cc(F)cc(C(F)(F)F)c5)nc34)CC2)CC1`, 89 nM; with `CN1CCN(C[C@@H]2CCCN(c3nccc4[nH]c(-c5cc(F)cc(F)c5)nc34)C2)CC1`, 130 nM.
The same measure, in the same setting: the figure for `C[C@@H]1CN(c2nccc3[nH]c(-c4ccc(F)c(F)c4)nc23)C[C@H](C)N1C` is 720 nM; for `Fc1ccc(-c2nc3c(N4CCN5CCCC5C4)nccc3[nH]2)cc1F` (configuration not stated) it is 480 nM.
Same read-out and setting: with `CC(C)(C)N1CCN(CC2CCN(c3nccc4[nH]c(-c5cc(F)cc(F)c5)nc34)CC2)CC1` the figure was 47 nM.
Consider `NC1CCN(c2nccc3[nH]c(-c4ccc(F)c(F)c4)nc23)CC1`, for which the IC50 worked out at 910 nM.
In the case of `Fc1cc(F)cc(-c2nc3c(N4CCC(CN5CCOCC5)CC4)nccc3[nH]2)c1`, the IC50 worked out at 390 nM.

Tested on in a further data set: not listed separately
Kind of data set: Aqueous solubility of compound in phosphate buffer saline at pH 6.5 incubated for 20 hrs under shaking condition by shake-flask method based HPLC-DAD analysis. The data set is classed as physicochemical. Conditions: phosphate buffered saline. The gist of the method:
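Equilibrium aqueous solubility was measured at pH 6.5 using a miniaturized shake-flask method.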
The term thermodynamic solubility denotes solubility found after equilibrating the solid with the medium. Turning to `Fc1ccc(-c2nc3c(N4CCC(N5CCNCC5)CC4)nccc3[nH]2)cc1C(F)(F)F`, the thermodynamic solubility at 20 h was 200 µM (≈ 89.7 µg/mL).
Consider `CN1CCN([C@H]2CC[C@H](Nc3nccc4[nH]c(-c5cc(F)cc(F)c5)nc34)CC2)CC1`, for which the solubility (thermodynamic) at 20 h was 200 µM (≈ 85.3 µg/mL).
The same measure, in the same setting: with `CN1CCN(C[C@H]2CCCN(c3nccc4[nH]c(-c5cc(F)cc(F)c5)nc34)C2)CC1` the figure was 200 µM (≈ 85.3 µg/mL); with `CN1CCN([C@H]2CC[C@@H](Nc3nccc4[nH]c(-c5cc(F)cc(F)c5)nc34)CC2)CC1`, 200 µM (≈ 85.3 µg/mL); with `NCC1CCN(c2nccc3[nH]c(-c4cccc(OC(F)(F)F)c4)nc23)CC1`, 200 µM (≈ 78.3 µg/mL).
Still for that read-out and setting: with `CN(C)C1CCN(c2nccc3[nH]c(-c4cccc(OC(F)(F)F)c4)nc23)CC1` the figure was 180 µM (≈ 73 µg/mL); with `CN1CCN(C2CCN(c3nccc4[nH]c(-c5ccc(F)c(C(F)(F)F)c5)nc34)CC2)CC1`, 195 µM (≈ 90.2 µg/mL).
Same read-out and setting: the figure for `C[C@@H]1CN(c2nccc3[nH]c(-c4ccc(F)c(F)c4)nc23)C[C@H](C)N1` is 190 µM (≈ 65.2 µg/mL).
Consider `CN1CCN(CC2CCN(c3nccc4[nH]c(-c5ccc(F)c(C(F)(F)F)c5)nc34)CC2)CC1`, for which the thermodynamic solubility at 20 h stood at 165 µM (≈ 78.6 µg/mL).
The same measure, in the same setting: with `Fc1cc(F)cc(-c2nc3c(N4CCC(CN5CCC(F)(F)CC5)CC4)nccc3[nH]2)c1` the figure was under 5 µM; with `CN1CCN(CC2CCN(c3nccc4[nH]c(-c5cc(F)cc(C(F)(F)F)c5)nc34)CC2)CC1`, 165 µM (≈ 78.6 µg/mL); with `CN1CCN(C[C@@H]2CCCN(c3nccc4[nH]c(-c5cc(F)cc(F)c5)nc34)C2)CC1`, 145 µM (≈ 61.8 µg/mL).
`C[C@@H]1CN(c2nccc3[nH]c(-c4ccc(F)c(F)c4)nc23)C[C@H](C)N1C` registered a thermodynamic solubility at 20 h of 50 µM (≈ 17.9 µg/mL).
The same measure, in the same setting: with `Fc1ccc(-c2nc3c(N4CCN5CCCC5C4)nccc3[nH]2)cc1F` (configuration not stated) the figure was 120 µM (≈ 42.6 µg/mL); with `CC(C)(C)N1CCN(CC2CCN(c3nccc4[nH]c(-c5cc(F)cc(F)c5)nc34)CC2)CC1`, 185 µM (≈ 86.7 µg/mL); with `NC1CCN(c2nccc3[nH]c(-c4ccc(F)c(F)c4)nc23)CC1`, 200 µM (≈ 65.9 µg/mL).
The same measure, in the same setting: with `Fc1cc(F)cc(-c2nc3c(N4CCC(CN5CCOCC5)CC4)nccc3[nH]2)c1` the figure was 25 µM (≈ 10.3 µg/mL).

For the next data set, the system named is CHO. Put plainly: Cytotoxicity against CHO cells assessed as reduction in cell viability by MTT assay. Conditions: chinese hamster. The data set is classed as cell-based, Cricetulus griseus. The gist of the method:
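Cytotoxicity was measured in Chinese hamster ovary (CHO) cells and reported as CC50. The selectivity index is CC50 divided by NF54 IC50.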
A word on the CC50: it is the concentration giving 50% cytotoxicity. Regarding `Fc1ccc(-c2nc3c(N4CCC(N5CCNCC5)CC4)nccc3[nH]2)cc1C(F)(F)F`, the CC50 came out at 34000 nM.
For `CN1CCN([C@H]2CC[C@H](Nc3nccc4[nH]c(-c5cc(F)cc(F)c5)nc34)CC2)CC1`, the CC50 is 11000 nM.
The same measure, in the same setting: with `CN1CCN(C[C@H]2CCCN(c3nccc4[nH]c(-c5cc(F)cc(F)c5)nc34)C2)CC1` the figure was 7900 nM; with `CN1CCN([C@H]2CC[C@@H](Nc3nccc4[nH]c(-c5cc(F)cc(F)c5)nc34)CC2)CC1`, 14000 nM; with `NCC1CCN(c2nccc3[nH]c(-c4cccc(OC(F)(F)F)c4)nc23)CC1`, 2900 nM.
As to `CN1CCN(C2CCN(c3nccc4[nH]c(-c5ccc(F)c(C(F)(F)F)c5)nc34)CC2)CC1`, the CC50 was determined as 4800 nM.
Take `C[C@@H]1CN(c2nccc3[nH]c(-c4ccc(F)c(F)c4)nc23)C[C@H](C)N1`: the CC50 came out at 6500 nM.
On the same count and under the same terms, the figure for `CN1CCN(CC2CCN(c3nccc4[nH]c(-c5ccc(F)c(C(F)(F)F)c5)nc34)CC2)CC1` is 3100 nM; for `Fc1cc(F)cc(-c2nc3c(N4CCC(CN5CCC(F)(F)CC5)CC4)nccc3[nH]2)c1` it is 26000 nM; for `CN1CCN(CC2CCN(c3nccc4[nH]c(-c5cc(F)cc(C(F)(F)F)c5)nc34)CC2)CC1` it is 3100 nM.
`CN1CCN(C[C@@H]2CCCN(c3nccc4[nH]c(-c5cc(F)cc(F)c5)nc34)C2)CC1`: the CC50 amounted to 3200 nM.
On the same count and under the same terms, the figure for `C[C@@H]1CN(c2nccc3[nH]c(-c4ccc(F)c(F)c4)nc23)C[C@H](C)N1C` is over 50000 nM.
Consider `Fc1ccc(-c2nc3c(N4CCN5CCCC5C4)nccc3[nH]2)cc1F` (configuration not stated), for which the CC50 came out at 32000 nM.
`CC(C)(C)N1CCN(CC2CCN(c3nccc4[nH]c(-c5cc(F)cc(F)c5)nc34)CC2)CC1`: the CC50 came out at 8600 nM.
With `NC1CCN(c2nccc3[nH]c(-c4ccc(F)c(F)c4)nc23)CC1`, the CC50 was determined as 8200 nM.
Still for that read-out and setting: with `Fc1cc(F)cc(-c2nc3c(N4CCC(CN5CCOCC5)CC4)nccc3[nH]2)c1` the figure was over 50000 nM.

In another data set the test system is Plasmodium falciparum. Put plainly: Antiplasmodial activity against multidrug-sensitive asexual blood stage Plasmodium falciparum NF54 strain assessed as reduction in parasite growth after 72 hrs by NBT reagent based LDH assay. The data set is classed as functional, organism-based. Conditions: NF54, 72 h.
For the molecule `Fc1ccc(-c2nc3c(N4CCC(N5CCNCC5)CC4)nccc3[nH]2)cc1C(F)(F)F`, the 50% inhibitory concentration (IC50) was determined as 36 nM.
Take `CN1CCN([C@H]2CC[C@H](Nc3nccc4[nH]c(-c5cc(F)cc(F)c5)nc34)CC2)CC1`: the IC50 stood at 130 nM.
Take `CN1CCN(C[C@H]2CCCN(c3nccc4[nH]c(-c5cc(F)cc(F)c5)nc34)C2)CC1`: the IC50 amounted to 73 nM.
As for `CN1CCN([C@H]2CC[C@@H](Nc3nccc4[nH]c(-c5cc(F)cc(F)c5)nc34)CC2)CC1`, the IC50 was 160 nM.
Same read-out and setting: with `NCC1CCN(c2nccc3[nH]c(-c4cccc(OC(F)(F)F)c4)nc23)CC1` the figure was 68 nM; with `CN(C)C1CCN(c2nccc3[nH]c(-c4cccc(OC(F)(F)F)c4)nc23)CC1`, 140 nM; with `CN1CCN(C2CCN(c3nccc4[nH]c(-c5ccc(F)c(C(F)(F)F)c5)nc34)CC2)CC1`, 58 nM.
With `C[C@@H]1CN(c2nccc3[nH]c(-c4ccc(F)c(F)c4)nc23)C[C@H](C)N1`, the IC50 was 76 nM.
The same measure, in the same setting: the figure for `CN1CCN(CC2CCN(c3nccc4[nH]c(-c5ccc(F)c(C(F)(F)F)c5)nc34)CC2)CC1` is 50 nM; for `Fc1cc(F)cc(-c2nc3c(N4CCC(CN5CCC(F)(F)CC5)CC4)nccc3[nH]2)c1` it is 200 nM; for `CN1CCN(CC2CCN(c3nccc4[nH]c(-c5cc(F)cc(C(F)(F)F)c5)nc34)CC2)CC1` it is 54 nM.
The same measure, in the same setting: the figure for `CN1CCN(C[C@@H]2CCCN(c3nccc4[nH]c(-c5cc(F)cc(F)c5)nc34)C2)CC1` is 28 nM.
Regarding `C[C@@H]1CN(c2nccc3[nH]c(-c4ccc(F)c(F)c4)nc23)C[C@H](C)N1C`, the 50% inhibitory concentration (IC50) turned out to be 260 nM.
For `Fc1ccc(-c2nc3c(N4CCN5CCCC5C4)nccc3[nH]2)cc1F` (configuration not stated), the IC50 came to 220 nM.
Turning to `CC(C)(C)N1CCN(CC2CCN(c3nccc4[nH]c(-c5cc(F)cc(F)c5)nc34)CC2)CC1`, the concentration for half-maximal inhibition (IC50) is 19 nM.
Still for that read-out and setting: the figure for `NC1CCN(c2nccc3[nH]c(-c4ccc(F)c(F)c4)nc23)CC1` is 110 nM.
Still for that read-out and setting: the figure for `Fc1cc(F)cc(-c2nc3c(N4CCC(CN5CCOCC5)CC4)nccc3[nH]2)c1` is 290 nM.
